According to ChEMBL document CHEMBL4251569, “Camptothecin-psammaplin A hybrids as topoisomerase I and HDAC dual-action inhibitors” (Eur J Med Chem, 2018):

Tests used:
NCI-H460 = experiment: cells; type: functional, cell-based; conditions: Homo sapiens, NCI-H460, 72 h
cells [1] = type: functional, cell-based; conditions: Homo sapiens, 72 h
MM473 [2] = experiment: Cell cycle arrest in human MM473 cells assessed as accumulation at G0/G1 phase at 4 uM after 72 hrs by propidium iodide staining-based flow cytometric method (reference value: 80.2%); type: functional
MM473 [3] = experiment: Induction of apoptosis in human MM473 cells at 4 uM after 72 hrs by propidium iodide staining-based flow cytometric method (reference value: 1.4%); type: functional
A2780 = experiment: cells; type: functional, cell-based; conditions: Homo sapiens, A2780, 72 h
cells [4] = type: functional, cell-based; conditions: Homo sapiens, 72 h; remark: listed apart in the source
MM473 [5] = experiment: Cell cycle arrest in human MM473 cells assessed as accumulation at S phase at 4 uM after 48 hrs by propidium iodide staining-based flow cytometric method (reference value: 23.9%); type: functional
Histone deacetylase 2 = Histone deacetylase 2 (Homo sapiens, UniProt Q92769); experiment: Inhibition of HDAC2 (unknown origin) using RHKK(Ac)AMC as substrate after 1 to 2 hrs by fluorescence assay
Chain of Histone deacetylase 2 (Q92769 whole entry): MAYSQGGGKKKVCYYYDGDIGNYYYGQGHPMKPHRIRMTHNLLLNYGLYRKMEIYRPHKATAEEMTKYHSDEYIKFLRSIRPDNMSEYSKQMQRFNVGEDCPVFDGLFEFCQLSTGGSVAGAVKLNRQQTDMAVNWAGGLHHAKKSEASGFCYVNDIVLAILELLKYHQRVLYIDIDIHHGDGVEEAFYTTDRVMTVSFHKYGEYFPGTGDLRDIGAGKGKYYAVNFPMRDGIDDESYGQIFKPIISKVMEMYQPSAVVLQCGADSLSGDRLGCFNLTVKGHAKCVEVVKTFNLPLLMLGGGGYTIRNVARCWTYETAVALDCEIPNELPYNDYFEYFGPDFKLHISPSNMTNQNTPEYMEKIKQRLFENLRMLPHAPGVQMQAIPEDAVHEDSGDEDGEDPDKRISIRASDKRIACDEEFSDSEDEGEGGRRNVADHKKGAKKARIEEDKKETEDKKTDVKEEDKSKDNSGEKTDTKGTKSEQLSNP

[6] = Induction of apoptosis in human MM487 cells at 0.3 uM after 24 hrs by propidium iodide staining-based flow cytometric method (reference value: 0.5%); type: functional
cells [7] = type: functional, cell-based; conditions: Homo sapiens, A2780/DX, 72 h
HepG2 = experiment: Antiproliferative activity against human HepG2 cells after 72 hrs by SRB assay; type: functional, cell-based; conditions: HepG2, 72 h
[8] = Cell cycle arrest in human MM487 cells assessed as accumulation at S phase at 0.3 uM after 72 hrs by propidium iodide staining-based flow cytometric method (reference value: 14.6%); type: functional
MM473 [9] = experiment: Cell cycle arrest in human MM473 cells assessed as accumulation at G2/M phase at 4 uM after 72 hrs by propidium iodide staining-based flow cytometric method (reference value: 4.6%); type: functional
[10] = Cell cycle arrest in human MM487 cells assessed as accumulation at G2/M phase at 0.3 uM after 48 hrs by propidium iodide staining-based flow cytometric method (reference value: 12.5%); type: functional
[11] = Cell cycle arrest in human MM487 cells assessed as accumulation at G2/M phase at 0.3 uM after 72 hrs by propidium iodide staining-based flow cytometric method (reference value: 5.4%); type: functional
NB-4 = experiment: cells; type: functional, cell-based; conditions: Homo sapiens, NB-4, 72 h
U2932 = experiment: cells; type: functional, cell-based; conditions: Homo sapiens, U2932, 72 h
MM473 [12] = experiment: Antitumor activity against human MM473 cells xenografted in CD1 nude mouse assessed as inhibition of tumor volume at 90 mg/kg, iv administered every 4 days per week for 3 weeks measured 10 days post last dose by luciferase reporter assay relative to vehicle-treated control; type: functional
Summary of the method: (§1)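 MM473 mesothelioma cells (F-10, 10% FBS, G418; mycoplasma-checked, >95% viable) injected intrapleurally, 1x10⁶ in 200 µl M199 per CD-1 nude mouse. Treatment i.v. from day 15 when tumours were growing, in 10% 1:1 ethanol–Cremophor in saline, q4dx3w; vehicle control. Tumour burden followed weekly by IVIS bioluminescence after i.p. D-luciferin (100 µL/10 g), as average radiance; body weight recorded.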

[13] = Cell cycle arrest in human MM487 cells assessed as accumulation at G0/G1 phase at 0.3 uM after 72 hrs by propidium iodide staining-based flow cytometric method (reference value: 80%); type: functional
JeKo-1 = experiment: cells; type: functional, cell-based; conditions: Homo sapiens, JeKo-1, 72 h
CAPAN-1 = experiment: cells; type: functional, cell-based; conditions: Homo sapiens, CAPAN-1, 72 h
KM-H2 = experiment: cells; conditions: Homo sapiens, KM-H2, 72 h
cells [14] = type: functional, cell-based; conditions: Homo sapiens, MINO, 72 h
MM473 [15] = experiment: Cell cycle arrest in human MM473 cells assessed as accumulation at G2/M at 4 uM after 24 hrs by propidium iodide staining-based flow cytometric method (reference value: 15.7%); type: functional
MM473 [16] = experiment: cells; type: functional, cell-based; conditions: Homo sapiens, MM473, 72 h
[17] = target: Protein deacetylase HDAC6 (Homo sapiens, UniProt Q9UBN7); experiment: Inhibition of HDAC6 (unknown origin) using RHKK(Ac)AMC as substrate after 1 to 2 hrs by fluorescence assay
Chain of Protein deacetylase HDAC6 (Q9UBN7 whole entry): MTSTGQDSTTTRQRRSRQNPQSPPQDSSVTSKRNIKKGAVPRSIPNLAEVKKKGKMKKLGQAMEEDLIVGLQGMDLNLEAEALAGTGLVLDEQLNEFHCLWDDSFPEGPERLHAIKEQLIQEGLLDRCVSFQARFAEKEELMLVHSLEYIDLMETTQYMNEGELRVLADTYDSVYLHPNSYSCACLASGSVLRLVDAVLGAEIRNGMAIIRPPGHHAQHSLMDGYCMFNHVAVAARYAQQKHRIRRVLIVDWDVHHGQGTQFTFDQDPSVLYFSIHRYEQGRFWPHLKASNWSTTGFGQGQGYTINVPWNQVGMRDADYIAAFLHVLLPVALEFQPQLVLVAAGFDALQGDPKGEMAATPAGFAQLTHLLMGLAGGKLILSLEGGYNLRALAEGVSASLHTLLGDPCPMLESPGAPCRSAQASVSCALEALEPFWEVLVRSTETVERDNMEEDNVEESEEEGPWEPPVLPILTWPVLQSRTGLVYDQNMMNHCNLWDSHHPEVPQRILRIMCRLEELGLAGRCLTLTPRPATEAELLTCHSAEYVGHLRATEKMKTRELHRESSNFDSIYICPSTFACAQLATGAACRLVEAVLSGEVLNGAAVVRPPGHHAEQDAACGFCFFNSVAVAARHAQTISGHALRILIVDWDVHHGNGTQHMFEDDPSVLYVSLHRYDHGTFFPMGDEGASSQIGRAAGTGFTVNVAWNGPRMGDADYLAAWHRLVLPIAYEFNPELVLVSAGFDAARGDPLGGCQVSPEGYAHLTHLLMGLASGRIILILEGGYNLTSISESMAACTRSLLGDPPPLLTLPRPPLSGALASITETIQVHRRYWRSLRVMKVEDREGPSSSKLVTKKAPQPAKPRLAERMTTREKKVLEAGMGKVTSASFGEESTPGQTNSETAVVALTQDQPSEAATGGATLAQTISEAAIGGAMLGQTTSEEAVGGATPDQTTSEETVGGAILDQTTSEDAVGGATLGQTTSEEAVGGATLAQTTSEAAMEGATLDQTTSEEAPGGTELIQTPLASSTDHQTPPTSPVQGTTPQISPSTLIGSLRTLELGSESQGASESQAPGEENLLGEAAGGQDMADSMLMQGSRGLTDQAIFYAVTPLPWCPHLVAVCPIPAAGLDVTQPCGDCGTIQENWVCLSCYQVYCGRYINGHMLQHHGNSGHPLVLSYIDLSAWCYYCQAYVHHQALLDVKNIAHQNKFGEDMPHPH

HeLa = experiment: cells; type: functional, cell-based; conditions: Homo sapiens, 72 h
MM473 [18] = experiment: Cell cycle arrest in human MM473 cells assessed as accumulation at S phase at 4 uM after 72 hrs by propidium iodide staining-based flow cytometric method (reference value: 15.1%); type: functional
[19] = Cell cycle arrest in human MM487 cells assessed as accumulation at G0/G1 phase at 0.3 uM after 24 hrs by propidium iodide staining-based flow cytometric method (reference value: 57.9%); type: functional
[20] = target: Polyamine deacetylase HDAC10 (Homo sapiens, UniProt Q969S8); experiment: Inhibition of HDAC10 (unknown origin) using RHKK(Ac)AMC as substrate after 1 to 2 hrs by fluorescence assay
Chain of Polyamine deacetylase HDAC10 (Q969S8 whole entry): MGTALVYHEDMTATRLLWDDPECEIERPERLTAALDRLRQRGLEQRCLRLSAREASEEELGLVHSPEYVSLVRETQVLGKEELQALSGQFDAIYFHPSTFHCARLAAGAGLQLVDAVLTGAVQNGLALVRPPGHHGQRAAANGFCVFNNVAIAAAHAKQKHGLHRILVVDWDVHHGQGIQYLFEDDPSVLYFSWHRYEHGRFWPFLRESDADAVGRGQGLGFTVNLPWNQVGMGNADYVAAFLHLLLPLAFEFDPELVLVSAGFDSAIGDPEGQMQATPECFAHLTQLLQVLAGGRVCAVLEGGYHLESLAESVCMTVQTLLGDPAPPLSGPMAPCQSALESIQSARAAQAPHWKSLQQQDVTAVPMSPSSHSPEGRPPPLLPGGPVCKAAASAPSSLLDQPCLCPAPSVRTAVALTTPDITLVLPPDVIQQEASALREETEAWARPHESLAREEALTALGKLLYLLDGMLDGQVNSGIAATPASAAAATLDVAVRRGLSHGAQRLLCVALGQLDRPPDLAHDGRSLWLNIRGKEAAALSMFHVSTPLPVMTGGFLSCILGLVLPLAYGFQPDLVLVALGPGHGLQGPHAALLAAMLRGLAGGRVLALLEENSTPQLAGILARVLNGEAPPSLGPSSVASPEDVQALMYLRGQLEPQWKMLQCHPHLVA

HT-29 = experiment: Antiproliferative activity against human HT-29 cells after 72 hrs by SRB assay; type: functional, cell-based; conditions: HT-29, 72 h
[21] = Cell cycle arrest in human MM487 cells assessed as accumulation at G0/G1 phase at 0.3 uM after 48 hrs by propidium iodide staining-based flow cytometric method (reference value: 73.8%); type: functional
Mus musculus = experiment: Toxicity in CD1 nude mouse xenografted with human MM473 cells assessed as body weight loss at 90 mg/kg, iv administered every 4 days per week for 3 weeks measured during compound dosing and on day 40 post last dose; type: organism-based; conditions: in vivo
Summary of the method: as §1

MM473 [22] = experiment: Cell cycle arrest in human MM473 cells assessed as accumulation at G2/M phase at 4 uM after 48 hrs by propidium iodide staining-based flow cytometric method (reference value: 4.3%); type: functional
[23] = Cell cycle arrest in human MM487 cells assessed as accumulation at S phase at 0.3 uM after 24 hrs by propidium iodide staining-based flow cytometric method (reference value: 25.2%); type: functional
DG-75 = experiment: cells; type: functional, cell-based; conditions: Homo sapiens, DG-75, 72 h
MM473 [24] = experiment: Cell cycle arrest in human MM473 cells assessed as accumulation at G0/G1 phase at 4 uM after 48 hrs by propidium iodide staining-based flow cytometric method (reference value: 71.8%); type: functional
L-428 = experiment: cells; type: functional, cell-based; conditions: Homo sapiens, L-428, 72 h

With `CC[C@@]1(O)C(=O)OCc2c1cc1n(c2=O)Cc2c-1nc1ccccc1c2/C=N/OCCCCCC(=O)NCCSSCCNC(=O)/C(Cc1ccc(O)c(Br)c1)=N\O` the IC50 (NCI-H460) was 170 nM, the IC50 (cells [1]) was 4000 nM and the Activity (MM473 [2]) was 6.2%. For the same compound, the Activity (MM473 [3]) was 11%, the IC50 (A2780) was 220 nM and the IC50 (cells [4]) was 300 nM. It also gave an Activity (MM473 [5]) of 83.5%, an IC50 (Histone deacetylase 2) of 327 nM and an Activity [6] of 2.6%. For the same compound, the IC50 (cells [7]) was 830 nM, the IC50 (HepG2) was 760 nM and the Activity [8] was 59.2%. It also gave an Activity (MM473 [9]) of 14.5%, an Activity [10] of 15.7% and an Activity [11] of 21.2%. It also gave an IC50 (NB-4) of 47 nM, an IC50 (U2932) of 110 nM and an inhibition in vivo at 90 mg/kg (MM473 [12]) of 78%. It also gave an Activity [13] of 19.6%, an IC50 (JeKo-1) of 60 nM and an IC50 (CAPAN-1) of 50 nM. For the same compound, the IC50 (KM-H2) was 280 nM, the IC50 (cells [14]) was 35 nM and the Activity (MM473 [15]) was 13.1%. For the same compound, the IC50 (MM473 [16]) was 1900 nM, the IC50 [17] was 709 nM and the IC50 (HeLa) was 470 nM. The Activity (MM473 [18]) was 79.3%, the Activity [19] was 20.6% and the IC50 [20] was 7.55 nM. The IC50 (HT-29) was 660 nM, the Activity [21] was 16.5% and the Activity (Mus musculus) was “Non-Toxic”. The Activity (MM473 [22]) was 12%, the Activity [23] was 77.62% and the IC50 (DG-75) was 8400 nM. It also gave an Activity (MM473 [24]) of 4.5% and an IC50 (L-428) of 600 nM.
